An excerpt weighted towards active compounds, which were near 9.5% of everything screened.
D1 allo mod: allosterically modulates the human D1 dopamine receptor | HEK293 D1, CRE-luciferase, dopamine EC30 potentiation; actives deviate in either direction | B-score at 10 µM | 58,000 tested, 5.9% active;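 active means luminescence count or its row- and column-corrected plate score outside the 99.7% band of the plate's sample wells, on either side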
M1 antag: blocks the rat M1 muscarinic receptor response to acetylcholine. CHO-M1 cells, Fluo-4 calcium, ACh EC80 antagonist mode; active compounds read low. AID 628. B-score at 10 µM. 64,000 tested, 3.4% active;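 active means calcium fluorescence response, raw or row-and-column corrected B-score, differing from the plate sample mean either way at a set confidence level, mostly lower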
Target sequence (P08482 whole entry, looked up): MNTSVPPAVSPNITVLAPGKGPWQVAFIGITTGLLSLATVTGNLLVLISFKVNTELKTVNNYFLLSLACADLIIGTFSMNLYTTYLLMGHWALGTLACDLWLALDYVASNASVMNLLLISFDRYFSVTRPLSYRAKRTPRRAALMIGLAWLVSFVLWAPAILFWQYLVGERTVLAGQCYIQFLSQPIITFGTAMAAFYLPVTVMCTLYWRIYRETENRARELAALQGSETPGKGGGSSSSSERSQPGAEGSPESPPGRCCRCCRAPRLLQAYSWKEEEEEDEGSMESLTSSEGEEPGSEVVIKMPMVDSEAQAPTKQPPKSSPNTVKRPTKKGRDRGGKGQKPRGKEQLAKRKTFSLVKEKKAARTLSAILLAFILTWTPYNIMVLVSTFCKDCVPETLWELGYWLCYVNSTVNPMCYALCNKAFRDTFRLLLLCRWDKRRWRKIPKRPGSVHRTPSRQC
Jurkat viability: reduces viability or proliferation of Jurkat cells. Jurkat E6.1 viability, ATP luminescence, 48 h. inhibition, % at 4 µM. 56,000 tested, 1.2% active;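 active means inhibition above the mean inhibition of all tested compounds plus 3 SD, cut at about 28% in these data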
M1 ag: agonists of M1 muscarinic receptor; B-score at 10 µM; 64,000 tested, 3% active; CHO-M1 cells, Fluo-4 calcium fluorescence, agonist mode; active compounds read high;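 active means fluorescence rise, raw or as B-score row- and column-corrected plate score, outside the 99.7% band of its plate's samples, either direction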
mHtt clearance: mutant huntingtin protein clearance; HeLa Exon1htt(103Q)mCFP, aggregate imaging; zero = plate's median compound well; inhibition, % at 1.5 µM; 47,000 tested, 0.42% active;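 active means inhibition of aggregate fluorescence above about 70%, also judged a hit by eye on the cell image, limit read from the data, passing the limit was not always enough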;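 further: cells exposed to compound for three days before fixation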
HEK293 NFkB inh: inhibitors of the PMA/ionomycin-induced NF-kB reporter in HEK293 cells; 62,000 tested, 0.21% active; HEK-293 NF-kB luciferase reporter, luminescence; AID 465; inhibition, % at 3 µM;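 active means inhibition above the mean of all tested compounds plus 3 SD, cut at about 40% in these data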;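 further: 0% = stimulated DMSO wells and 100% = 10 µM reference inhibitor 5653914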
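Material: HEK-293 cells with stable firefly luciferase reporter driven by four HIV NF-kB elements / Also added: PMA plus ionomycin mix as NF-kB-activating stimulus / Compound dosing: 3 µM once, 0.30% DMSO / Times: 1 h pretreatment, 16 h stimulation, 37 °C / Signal: luminescence / Evaluation: per-plate % inhibition versus controls / Benchmarks: DMSO and 10 µM reference inhibitor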
D1 PAM confirm: D1 receptor (human) allosteric modulation, confirmed; HEK293 D1 CRE-luciferase, dopamine EC30 potentiation; active compounds read high; 2,200 tested, 88% active; luminescence at 10 µM; shares compounds with D1 allo mod;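 active means luminescence in either of two replicates above the same-plate mean plus 3 SD of the low-dose dopamine control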
D1 ag no DA: activates D1 CRE-luciferase signal without dopamine present | shares compounds with D1 allo mod | HEK293 D1 CRE-luciferase, luminescence, no dopamine; active compounds read high | luminescence at 10 µM | 1,900 tested, 0.8% active | AID 646; in the data active means luminescence above about 3900
Isoprot counter: counter-screen for D1 modulators: isoproterenol response in HEK293 cells | shares compounds with D1 allo mod | HEK293 D1 CRE-luciferase, isoproterenol EC30 counter-screen; active compounds read high | luminescence at 10 µM | 2,200 tested, 63% active;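 active means luminescence in either replicate above plate mean of wells with a partly effective reference agonist dose plus 3 SD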;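 further: isoproterenol raises cAMP through native beta-adrenoceptor Gs so signal bypasses D1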
The depositor's hits bear a star.

CSc1nc(-c2ccco2)nn1S(=O)(=O)c1ccc(C)cc1 was read as D1 allo mod 6.5*, M1 antag 0.35, Jurkat viability -9, M1 ag -0.013, HEK293 NFkB inh 8, D1 PAM confirm 11872* and Isoprot counter 2704*.
Screening Cn1c(Cn2c(=O)sc3ccccc32)nnc1SCC(=O)N1CCOCC1 returned D1 allo mod 5.1*, M1 antag 0.033, Jurkat viability 2, M1 ag -0.0082, HEK293 NFkB inh 7, D1 PAM confirm 8076*, D1 ag no DA 1508 and Isoprot counter 2340.
Screening COc1cccc(/C=N/n2c(SC)nnc2-c2ccccc2)c1OC returned D1 allo mod 6*, M1 antag 0.15, Jurkat viability 2, M1 ag -0.63, mHtt clearance -2, HEK293 NFkB inh 4, D1 PAM confirm 8100*, D1 ag no DA 1656 and Isoprot counter 4984*.
Screening Cc1cccc(N=C(N2CCOCC2)P(=O)(N2CCOCC2)N2CCOCC2)c1 returned D1 allo mod -0.46, M1 antag -0.09, M1 ag 0.081, mHtt clearance -38 and HEK293 NFkB inh -1.
O=C(CN(C(=O)CNS(=O)(=O)c1ccccc1)C1CCCC1)NCc1ccco1 was read as Jurkat viability -7 and HEK293 NFkB inh 20.
Screening Cc1ccc2oc(=O)cc(CN3CCOCC3)c2c1 returned D1 allo mod 1.4, M1 antag 2.1, Jurkat viability 3, M1 ag 1.2, mHtt clearance 2 and HEK293 NFkB inh 24.
For CCC(=O)N(Cc1ccco1)c1nc(-c2ccc(OC)cc2)cs1 the results were mHtt clearance 57.
`COc1ccc(OC)c(C2C=C(c3ccc(C)c(C)c3)Nc3nnnn32)c1` (stereo unspecified) gave D1 allo mod 3.9*, M1 antag 0.88, Jurkat viability -1, M1 ag -0.63, HEK293 NFkB inh 16, D1 PAM confirm 6516*, D1 ag no DA 1816 and Isoprot counter 2604.
For CCN1C(=O)c2cccc3c(S(=O)(=O)Nc4ncccc4C)ccc1c23 the results were D1 allo mod 7.9*, M1 antag 0.2, Jurkat viability 8, M1 ag -0.027, HEK293 NFkB inh 20, D1 PAM confirm 9156*, D1 ag no DA 1492 and Isoprot counter 4368*.
`CCCCOC(=O)CSc1nnc(-c2cc(OC)c(OC)c(OC)c2)o1` gave D1 allo mod -0.51, M1 antag -0.019, Jurkat viability -18, M1 ag 0.085, mHtt clearance -5 and HEK293 NFkB inh 21.
Cc1ccc(C2CC(c3ccccc3C)n3nc(N)nc3N2)cc1 (stereo unspecified) was read as D1 allo mod 5.3*, M1 antag 0.51, Jurkat viability 3, M1 ag -1.1, HEK293 NFkB inh 16, D1 PAM confirm 6604, D1 ag no DA 1668 and Isoprot counter 2776.
For CCCCNC(=O)Nc1ccc(Br)cn1 the results were D1 allo mod 7.2*, M1 antag 0.3, M1 ag 0.075, HEK293 NFkB inh 5, D1 PAM confirm 12048*, D1 ag no DA 1684 and Isoprot counter 2980.
`O=C(NCc1ccccn1)c1cn(CCc2ccccc2)nn1` gave D1 allo mod 1.4, M1 antag 0.58, Jurkat viability -8, M1 ag 0.059, mHtt clearance 21 and HEK293 NFkB inh 14.
`Cc1nc(-c2ccc(S(=O)(=O)N3CCCCCC3)cc2)cs1` gave D1 allo mod 2.7*, M1 antag 0.28, Jurkat viability 12, M1 ag -0.72, HEK293 NFkB inh -17, D1 PAM confirm 8332*, D1 ag no DA 1844 and Isoprot counter 2760.
For COc1ccc(-c2cc(C(F)F)n3ncc(C(=O)N4CCN(C(=O)c5ccco5)CC4)c3n2)cc1 the results were D1 allo mod 9.4*, M1 antag 0.23, Jurkat viability 1, M1 ag -0.037, HEK293 NFkB inh 15, D1 PAM confirm 13496*, D1 ag no DA 1536 and Isoprot counter 7648*.
Cc1cccc(N2CCN(C(=O)NCc3ccc(Cl)cc3)CC2)c1 was read as mHtt clearance -93.
`Cc1ccc(OCC(=O)Nc2ccc(F)cc2)cc1C` gave mHtt clearance -60.
Screening Cc1cc(Oc2ccccc2)nc(-c2ccccc2O)n1 returned M1 antag 0.49, Jurkat viability 2, M1 ag 0.6, mHtt clearance 7 and HEK293 NFkB inh 3.
For c1ccc(Oc2nc(NCc3ccco3)nc(NCc3ccco3)n2)cc1 the results were D1 allo mod 5.2*, M1 antag -0.17, Jurkat viability 10, M1 ag 0.1, HEK293 NFkB inh 22, D1 PAM confirm 11736*, D1 ag no DA 1696 and Isoprot counter 3528*.
Screening CCC(=O)Nc1ccccc1C(=O)N1CCOCC1 returned D1 allo mod -0.3, M1 antag 0.46, Jurkat viability 1, M1 ag -0.03 and HEK293 NFkB inh 4.
CCn1c2ccccc2c2nnc(SCc3ccccc3)nc21 was read as D1 allo mod 1.5, M1 antag -0.19, Jurkat viability 2, M1 ag -0.63 and HEK293 NFkB inh 2.
`Cc1ccc(OCCN2C(=O)OC(C)(C)C2(C)O)cc1` (stereo unspecified) gave D1 allo mod 5.5*, M1 antag -0.13, Jurkat viability 0, M1 ag -0.089, mHtt clearance -36, HEK293 NFkB inh -18, D1 PAM confirm 7404*, D1 ag no DA 1572 and Isoprot counter 3264.
`CCOc1ccc(-c2nc(CSCC(=O)NC3CCCc4ccccc43)c(C)o2)cc1` (stereo unspecified) gave mHtt clearance 43.
CC(C)Cc1nnc(NC(=O)c2ccc([N+](=O)[O-])cc2)s1 was read as mHtt clearance 26.
For O=C(CNC(=O)c1ccco1)OCC(=O)c1ccc2ccccc2c1 the results were mHtt clearance -3.

Compound activity (PubChem)
